Measured values as given in ChEMBL document CHEMBL1938326, “Synthesis and in vitro and in vivo anticancer activity of novel phenylmethylene bis-isoxazolo[4,5-b]azepines” (Bioorg Med Chem Lett, 2012).
In brackets after ≈: the same amount, converted by molar mass. Activity calls are given as the source filed them. The calls are words filed in the database; no cut-off is given here.

Experiments:
Mus musculus [1] = experiment: Toxicity in Swiss albino mouse xenografted with […] cells assessed as change in body weight at 10 mg/kg, ip qd administered for 9 days measured after 14 days (reference value: 12.2 +/- 0.8 g); format: organism-based, Ehrlich; design: dose 10 mg/kg, route intraperitoneal; conditions: in vivo, 336 h
[2] = Cytotoxicity against […] cells after 48 hrs by MTT assay; format: functional, cell-based; conditions: Mus musculus, Ehrlich
Summary of the method: (§1)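 Cells grown with 10% FBS, 1% L-glutamine and antibiotics at 37 °C, 5% CO₂. Seeded at 1 × 10⁵ cells/mL and incubated 24 h. Compounds added from DMSO stocks, final DMSO <1%, for 48 h. MTT (2.5 mg/mL) added for 2 h, then OD read at 490 nm. IC50 (50% reduction in OD versus untreated) taken from dose–response curves; three independent determinations.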

Mus musculus [3] = experiment: Protective effect on haemopoietic system in Swiss albino mouse xenografted with […] cells assessed as change in lymphocytes count at 10 mg/kg, ip qd administered for 9 days measured after 14 days (reference value: 23 +/- 0.6 %); format: functional, Ehrlich; conditions: route intraperitoneal
Summary of the method: (§2)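 Swiss albino female mice (8 weeks, n = 10 per group) inoculated ip with EAC cells (0.2 mL of 2 × 10⁶ cells/mouse), then dosed daily for 9 days starting 24 h after inoculation. On day 14, hemoglobin, RBC, WBC and differential leukocyte counts were compared with uninoculated normal and EAC control groups; mean ± SEM.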

Mus musculus [4] = experiment: Toxicity in Swiss albino mouse xenografted with human EAC cells assessed as change in body weight at 5 mg/kg, ip qd administered for 9 days measured after 14 days (reference value: 12.2 +/- 0.8 g); format: organism-based, Ehrlich; design: dose 5 mg/kg, route intraperitoneal; conditions: in vivo, 336 h
Mus musculus [5] = experiment: Protective effect on haemopoietic system in Swiss albino mouse xenografted with […] cells assessed as RBC count at 5 mg/kg, ip qd administered for 9 days measured after 14 days; format: functional, organism-based; design: dose 5 mg/kg; conditions: Ehrlich; summary of the method: as §2
[6] = Antitumor activity against […] cells xenografted in Swiss albino mouse assessed as increase in life span at 5 mg/kg, ip qd administered for 9 days; format: functional, Ehrlich; conditions: route intraperitoneal
Summary of the method: (§3)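 Female Swiss albino mice, 8 weeks old and 20–25 g, received 0.2 mL of 2 × 10⁶ EAC cells/mouse i.p. on day 0. Daily dosing started 24 h later and ran 9 days; controls received sterile saline i.p. After day-14 sacrifice of five per group, mortality was recorded daily for 30 days. MST = (first + last death day)/2; %ILS = [(MST treated/MST control) − 1] × 100.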

Mus musculus [7] = experiment: Reduction in ascetic fluid volume in Swiss albino mouse xenografted with […] cells at 5 to 10 mg/kg, ip qd administered for 9 days measured after 14 days; format: functional, organism-based; conditions: Ehrlich
[8] = Antitumor activity against […] cells xenografted in Swiss albino mouse assessed as packed cell volume at 5 mg/kg, ip qd administered for 9 days measured after 14 days (reference value: 2.8 +/- 0.5 ml); format: functional, Ehrlich; conditions: route intraperitoneal
Ehrlich [9] = experiment: Antitumor activity against […] cells xenografted in Swiss albino mouse assessed as viable tumor cell count at 10 mg/kg, ip qd administered for 9 days measured after 14 days by trypan blue assay; format: functional, organism-based; design: dose 10 mg/kg
[10] = Antitumor activity against […] cells xenografted in Swiss albino mouse assessed as increase in life span at 10 mg/kg, ip qd administered for 9 days; format: functional, Ehrlich; conditions: route intraperitoneal; summary of the method: as §3
[11] = Antitumor activity against […] cells xenografted in Swiss albino mouse assessed as mean survival time at 5 mg/kg, ip qd administered for 9 days measured after 14 days (reference value: 13.7+/- 0.4 days); format: functional, Ehrlich; conditions: route intraperitoneal; summary of the method: as §3
Mus musculus [12] = experiment: Protective effect on haemopoietic system in Swiss albino mouse xenografted with […] cells assessed as WBC count at 5 mg/kg, ip qd administered for 9 days measured after 14 days; format: functional, organism-based; design: dose 5 mg/kg; conditions: Ehrlich; summary of the method: as §2
Mus musculus [13] = experiment: Protective effect on haemopoietic system in Swiss albino mouse xenografted with […] cells assessed as change in monocytes count at 5 mg/kg, ip qd administered for 9 days measured after 14 days (reference value: 2.4 +/- 0.1 %); format: functional, Ehrlich; conditions: route intraperitoneal; summary of the method: as §2
[14] = Antitumor activity against […] cells xenografted in Swiss albino mouse assessed as mean survival time at 10 mg/kg, ip qd administered for 9 days measured after 14 days (reference value: 13.7+/- 0.4 days); format: functional, Ehrlich; conditions: route intraperitoneal; summary of the method: as §3
Mus musculus [15] = experiment: Protective effect on haemopoietic system in Swiss albino mouse xenografted with […] cells assessed as RBC count at 10 mg/kg, ip qd administered for 9 days measured after 14 days; format: functional, organism-based; design: dose 10 mg/kg; conditions: Ehrlich; summary of the method: as §2
HeLa = experiment: Cytotoxicity against human HeLa cells after 48 hrs by MTT assay; format: functional, cell-based; summary of the method: as §1
MCF7 = experiment: Cytotoxicity against human MCF7 cells after 48 hrs by MTT assay; format: functional, cell-based; conditions: MCF7, 48 h; summary of the method: as §1
Mus musculus [16] = experiment: Protective effect on haemopoietic system in Swiss albino mouse xenografted with […] cells assessed as WBC count at 10 mg/kg, ip qd administered for 9 days measured after 14 days; format: functional, organism-based; design: dose 10 mg/kg; conditions: Ehrlich; summary of the method: as §2
Mus musculus [17] = experiment: Protective effect on haemopoietic system in Swiss albino mouse xenografted with […] cells assessed as change in neutrophils count at 10 mg/kg, ip qd administered for 9 days measured after 14 days (reference value: 73 +/- 1.3 %); format: functional, Ehrlich; conditions: route intraperitoneal; summary of the method: as §2
Mus musculus [18] = experiment: Protective effect on haemopoietic system in Swiss albino mouse xenografted with […] cells assessed as change in hemoglobin level at 10 mg/kg, ip qd administered for 9 days measured after 14 days (reference value: 5.8 +/- 0.7 g%); format: functional, Ehrlich; conditions: route intraperitoneal; summary of the method: as §2
Mus musculus [19] = experiment: Protective effect on haemopoietic system in Swiss albino mouse xenografted with […] cells assessed as change in neutrophils count at 5 mg/kg, ip qd administered for 9 days measured after 14 days (reference value: 73 +/- 1.3 %); format: functional, Ehrlich; conditions: route intraperitoneal; summary of the method: as §2
Mus musculus [20] = experiment: Protective effect on haemopoietic system in Swiss albino mouse xenografted with […] cells assessed as change in lymphocytes count at 5 mg/kg, ip qd administered for 9 days measured after 14 days (reference value: 23 +/- 0.6 %); format: functional, Ehrlich; conditions: route intraperitoneal; summary of the method: as §2
[21] = Antitumor activity against […] cells xenografted in Swiss albino mouse assessed as packed cell volume at 10 mg/kg, ip qd administered for 9 days measured after 14 days (reference value: 2.8 +/- 0.5 ml); format: functional, Ehrlich; conditions: route intraperitoneal
Mus musculus [22] = experiment: Protective effect on haemopoietic system in Swiss albino mouse xenografted with […] cells assessed as change in monocytes count at 10 mg/kg, ip qd administered for 9 days measured after 14 days (reference value: 2.4 +/- 0.1 %); format: functional, Ehrlich; conditions: route intraperitoneal; summary of the method: as §2
Mus musculus [23] = experiment: Protective effect on haemopoietic system in Swiss albino mouse xenografted with […] cells assessed as change in hemoglobin level at 5 mg/kg, ip qd administered for 9 days measured after 14 days (reference value: 5.8 +/- 0.7 g%); format: functional, Ehrlich; conditions: route intraperitoneal; summary of the method: as §2
[24] = Antitumor activity against […] cells xenografted in Swiss albino mouse assessed as change in tumor volume at 5 mg/kg, ip qd administered for 9 days measured after 14 days (reference value: 12.1 +/- 0.9 ml); format: functional, Ehrlich; conditions: route intraperitoneal
[25] = Antitumor activity against […] cells xenografted in Swiss albino mouse assessed as change in tumor volume at 10 mg/kg, ip qd administered for 9 days measured after 14 days (reference value: 12.1 +/- 0.9 ml); format: functional, Ehrlich; conditions: route intraperitoneal
Ehrlich [26] = experiment: Antitumor activity against […] cells xenografted in Swiss albino mouse assessed as viable tumor cell count at 5 mg/kg, ip qd administered for 9 days measured after 14 days by trypan blue assay; format: functional, organism-based; design: dose 5 mg/kg

Cc1noc2c1N=C(c1ccco1)CC(c1ccccc1)C2C(c1ccccc1)C1c2onc(C)c2N=C(c2ccco2)CC1c1ccccc1 (centres undefined)
Activity (Mus musculus [1]): 9.6 g
IC50 [2]: 28.9 µg/mL (≈ 43 µM)
Activity (Mus musculus [3]): 46%
Activity (Mus musculus [4]): 10.6 g
Activity (Mus musculus [5]): Active
Activity [6]: 8.8%
Activity (Mus musculus [7]): Active
Activity [8]: 2.1 mL
Activity (Ehrlich [9]): Active
Activity [10]: 33.6%
MSD [11]: 14.9 days
Activity (Mus musculus [12]): Active
Activity (Mus musculus [13]): 2.1%
MSD [14]: 18.3 days
Activity (Mus musculus [15]): Active
IC50 (HeLa): 32.7 µg/mL (≈ 48.6 µM)
IC50 (MCF7): 35.9 µg/mL (≈ 53.4 µM)
Activity (Mus musculus [16]): Active
Activity (Mus musculus [17]): 49%
Activity (Mus musculus [18]): 7.4 g%
Activity (Mus musculus [19]): 63%
Activity (Mus musculus [20]): 29%
Activity [21]: 1.6 mL
Activity (Mus musculus [22]): 1.7%
Activity (Mus musculus [23]): 6 g%
Activity [24]: 11 mL
Activity [25]: 8.5 mL

COc1ccc(C2CC(c3ccccc3)=Nc3c(C)noc3C2C(c2ccccc2)C2c3onc(C)c3N=C(c3ccccc3)CC2c2ccc(OC)cc2)cc1 (centres undefined)
IC50 [2]: 40.1 µg/mL (≈ 53.3 µM)
IC50 (HeLa): 45.6 µg/mL (≈ 60.6 µM)
IC50 (MCF7): 53.8 µg/mL (≈ 71.5 µM)

Cc1ccc(C2=Nc3c(C)noc3C(C(c3ccccc3)C3c4onc(C)c4N=C(c4ccc(C)cc4)CC3c3ccccc3)C(c3ccccc3)C2)cc1 (centres undefined)
IC50 [2]: 50.1 µg/mL (≈ 69.5 µM)
IC50 (HeLa): 55.1 µg/mL (≈ 76.4 µM)
IC50 (MCF7): 55.9 µg/mL (≈ 77.5 µM)

Cc1ccc(C(C2c3onc(C)c3N=C(c3ccccc3)CC2c2ccccc2)C2c3onc(C)c3N=C(c3ccccc3)CC2c2ccccc2)cc1 (centres undefined)
IC50 [2]: 48.2 µg/mL (≈ 68.2 µM)
IC50 (HeLa): 38.4 µg/mL (≈ 54.3 µM)
IC50 (MCF7): 41.9 µg/mL (≈ 59.3 µM)

Cc1noc2c1N=C(c1ccc(Cl)cc1)CC(c1ccccc1)C2C(c1ccccc1)C1c2onc(C)c2N=C(c2ccc(Cl)cc2)CC1c1ccccc1 (centres undefined)
IC50 [2]: 58.5 µg/mL (≈ 76.8 µM)
IC50 (HeLa): 60.2 µg/mL (≈ 79 µM)
IC50 (MCF7): 61.1 µg/mL (≈ 80.2 µM)

Cc1noc2c1N=C(c1ccccc1)CC(c1ccccc1)C2C(c1ccccc1)C1c2onc(C)c2N=C(c2ccccc2)CC1c1ccccc1 (centres undefined)
IC50 [2]: 66.5 µg/mL (≈ 96 µM)
IC50 (HeLa): 68.7 µg/mL (≈ 99.2 µM)
IC50 (MCF7): 68.9 µg/mL (≈ 99.4 µM)

Cc1noc2c1N=C(c1cccs1)CC(c1ccccc1)C2C(c1ccccc1)C1c2onc(C)c2N=C(c2cccs2)CC1c1ccccc1 (centres undefined)
Activity (Mus musculus [1]): 6.7 g
IC50 [2]: 26.1 µg/mL (≈ 37 µM)
Activity (Mus musculus [3]): 51%
Activity (Mus musculus [4]): 8.3 g
Activity (Mus musculus [5]): Active
Activity [6]: 29.9%
Activity (Mus musculus [7]): Active
Activity [8]: 1.8 mL
Activity (Ehrlich [9]): Active
Activity [10]: 73.7%
MSD [11]: 17.8 days
Activity (Mus musculus [12]): Active
Activity (Mus musculus [13]): 1.9%
MSD [14]: 23.8 days
Activity (Mus musculus [15]): Active
IC50 (HeLa): 28.5 µg/mL (≈ 40.4 µM)
IC50 (MCF7): 24.1 µg/mL (≈ 34.2 µM)
Activity (Mus musculus [16]): Active
Activity (Mus musculus [17]): 36%
Activity (Mus musculus [18]): 8.5 g%
Activity (Ehrlich [26]): Active
Activity (Mus musculus [19]): 54%
Activity (Mus musculus [20]): 35%
Activity [21]: 1.1 mL
Activity (Mus musculus [22]): 1.4%
Activity (Mus musculus [23]): 7.3 g%
Activity [24]: 7.3 mL
Activity [25]: 4.9 mL

COc1ccc(C(C2c3onc(C)c3N=C(c3ccccc3)CC2c2ccccc2)C2c3onc(C)c3N=C(c3ccccc3)CC2c2ccccc2)cc1 (centres undefined)
IC50 [2]: 41.9 µg/mL (≈ 58 µM)
IC50 (HeLa): 65.9 µg/mL (≈ 91.2 µM)
IC50 (MCF7): 57.3 µg/mL (≈ 79.3 µM)

Cc1ccc(C2CC(c3ccccc3)=Nc3c(C)noc3C2C(c2ccccc2)C2c3onc(C)c3N=C(c3ccccc3)CC2c2ccc(C)cc2)cc1 (centres undefined)
IC50 [2]: 51.6 µg/mL (≈ 71.6 µM)
IC50 (HeLa): 53.3 µg/mL (≈ 73.9 µM)
IC50 (MCF7): 50.1 µg/mL (≈ 69.5 µM)

Cc1noc2c1N=C(c1ccccc1)CC(c1ccccc1)C2C(c1ccc(Cl)cc1)C1c2onc(C)c2N=C(c2ccccc2)CC1c1ccccc1 (centres undefined)
IC50 [2]: 60.4 µg/mL (≈ 83 µM)
IC50 (HeLa): 55.9 µg/mL (≈ 76.9 µM)
IC50 (MCF7): 59 µg/mL (≈ 81.1 µM)
